Results gathered from unrelated publications.
Each line is one published result; the experiments were not run side by side.
Target: Serine/threonine-protein kinase LATS1 (LATS1, Homo sapiens, UniProt O95835)
Residues used in one study (O95835 1-1130): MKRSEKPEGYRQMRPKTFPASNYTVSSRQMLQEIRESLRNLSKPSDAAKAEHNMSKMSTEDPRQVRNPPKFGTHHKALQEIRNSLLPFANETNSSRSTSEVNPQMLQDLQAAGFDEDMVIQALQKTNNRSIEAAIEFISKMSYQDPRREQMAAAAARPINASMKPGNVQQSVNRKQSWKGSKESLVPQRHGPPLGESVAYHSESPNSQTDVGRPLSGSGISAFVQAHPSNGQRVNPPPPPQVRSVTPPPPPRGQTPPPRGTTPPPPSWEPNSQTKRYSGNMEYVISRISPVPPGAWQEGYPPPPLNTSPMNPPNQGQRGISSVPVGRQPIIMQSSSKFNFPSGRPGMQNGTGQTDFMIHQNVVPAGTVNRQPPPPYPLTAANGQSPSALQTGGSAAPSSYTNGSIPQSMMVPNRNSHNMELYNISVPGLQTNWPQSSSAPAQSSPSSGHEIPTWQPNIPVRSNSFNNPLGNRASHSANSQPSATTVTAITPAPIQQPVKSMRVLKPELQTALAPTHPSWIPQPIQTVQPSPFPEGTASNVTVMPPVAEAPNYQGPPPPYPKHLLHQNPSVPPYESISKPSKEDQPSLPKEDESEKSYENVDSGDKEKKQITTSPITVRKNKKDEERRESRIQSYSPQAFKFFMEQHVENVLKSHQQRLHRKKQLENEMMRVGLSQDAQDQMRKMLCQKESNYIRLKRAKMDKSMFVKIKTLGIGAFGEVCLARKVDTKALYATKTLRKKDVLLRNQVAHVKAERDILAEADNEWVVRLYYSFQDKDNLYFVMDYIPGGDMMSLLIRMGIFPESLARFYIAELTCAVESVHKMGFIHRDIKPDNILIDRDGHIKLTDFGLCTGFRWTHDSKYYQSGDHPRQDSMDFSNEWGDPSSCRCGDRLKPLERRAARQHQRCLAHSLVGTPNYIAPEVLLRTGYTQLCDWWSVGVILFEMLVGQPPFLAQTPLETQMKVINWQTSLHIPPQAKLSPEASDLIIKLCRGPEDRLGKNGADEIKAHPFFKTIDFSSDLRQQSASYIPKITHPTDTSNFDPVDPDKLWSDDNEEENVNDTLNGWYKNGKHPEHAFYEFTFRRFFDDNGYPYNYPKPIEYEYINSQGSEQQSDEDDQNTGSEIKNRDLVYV

| SMILES | assay | setting | quantity | result |
| --- | --- | --- | --- | --- |
| Cc1cc(-c2ccnc3[nH]cc(F)c23)cc(F)c1[C@@]1(O)[C@H](C)CN(C(=O)CN)C[C@@H]1C | binding, TR-FRET | – | residence time | 7.3 min |
| CC#CC(=O)N1CCC[C@H]1c1nc(-c2ccc(C(=O)Nc3ccccn3)cc2)c2c(N)nccn12 | enzyme activity, inhibitor | 1 µM | inhibition | 7% |
| Cc1cc(-c2ccnc3[nH]cc(F)c23)cc(F)c1[C@@]1(O)[C@H](C)CN(C2CCS(=O)(=O)CC2)C[C@@H]1C | binding, TR-FRET | – | residence time | 9.1 min |
| C[C@H]1CC[C@H](n2c3cnccc3c3cnc(Nc4ccc5c(n4)CCN(C(=O)CO)C5)nc32)CC1 | cell-free assay | 1 µM | remaining signal | 47% |
| CCCCC(=O)Nc1ccc(-c2ccc3ncn(CCC)c(=O)c3c2)cn1 | binding, competition with immobilised ligand | 0.5 µM | remaining binding | 86% |
| C1=C/COCc2cc(ccc2OCCN2CCCC2)Nc2nccc(n2)-c2cccc(c2)COC/1 | binding | 0.1 µM | remaining binding | 100% |
| C=CC(=O)N1CCC([C@@H]2CCNc3c(C(N)=O)c(-c4ccc(Oc5ccccc5)cc4)nn32)CC1 | enzyme activity, inhibitor | 1 µM | inhibition | 0% |
| CN1CCN(C(=O)c2ccc(NC(=O)Nc3ccc(N(C)c4ccnc(Nc5ccc(CS(C)(=O)=O)cc5)n4)cc3)cc2)CC1 | binding | 1 µM | remaining binding | 68% |
